# ChEMBL document CHEMBL4038284, “Synthesis of novel quinoline-based 4,5-dihydro-1H-pyrazoles as potential anticancer, antifungal, antibacterial and antiprotozoal agents” (Eur J Med Chem, 2017)
# Legend:
# Klebsiella pneumoniae [1] = assay: Antibacterial activity against ESBL positive Klebsiella pneumoniae ATCC 700603 after 24 hrs by resazurin dye based microdilution assay; format: functional; settings: Klebsiella pneumoniae, 700603, 24 h
# Procedure, shortened: (§1)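 MIC taken as the lowest concentration giving visible inhibition and/or by resazurin (1 mg/mL). Gentamicin was the control. Run in duplicate, repeated at least three times.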
# Klebsiella pneumoniae [2] = assay: Antibacterial activity against carbapenemase positive Klebsiella pneumoniae BAA 1705 after 24 hrs by resazurin dye based microdilution assay; format: functional; settings: BAA 1705, 24 h; procedure, shortened: as §1
# Leishmania panamensis = assay: Antileshmanial activity against EpiR/GFP fused Leishmania panamensis MHOM/CO/87/UA140 intracellular amastigotes infected in human […] cells after 72 hrs by flow cytometric method; format: functional, cell-based; settings: MHOM/CO/87/UA140, 72 h
# Procedure, shortened: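 PMA-treated U-937 cells (3 × 10^5 cells/mL) infected with stationary-phase GFP L. panamensis promastigotes (15:1), 3 h at 34 °C, then washed. After 24 h, compounds added at 50, 12.5, 3.125 and 0.78 µg/mL for 72 h at 37 °C. EC50 by Probit; triplicate, two experiments.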
# Candida albicans [3] = assay: Antifungal activity against Candida albicans ATCC 10231 incubated for 48 hrs under dark condition by broth microdilution method; format: functional; settings: ATCC 10231, 48 h
# Procedure, shortened: (§2)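 CLSI M27-A3 broth microdilution in RPMI-1640, DMSO ≤1%, compounds at 250-0.98 µg/mL final. Inoculum 1-5 × 10^3 CFU/mL. Incubated 48 h at 30 °C in a moist dark chamber, read at OD405. MIC80 and MIC50 taken from % inhibition dose-response curves (mean ± SEM, triplicate). Amphotericin B was the positive control.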
# Cryptococcus neoformans [4] = assay: Antifungal activity against Cryptococcus neoformans ATCC 32264 incubated for 48 hrs under dark condition by broth microdilution method; format: functional; settings: ATCC 32264, 48 h; procedure, shortened: as §2
# Candida albicans [5] = assay: Growth inhibition of Candida albicans ATCC 10231 at 250 ug/ml incubated for 48 hrs under dark condition by broth microdilution method relative to control; format: functional; settings: ATCC 10231, 48 h, read-out: GI
# Procedure, shortened: (§3)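 CLSI M27-A3 broth microdilution in RPMI-1640, DMSO ≤1%. Inoculum 1-5 × 10^3 CFU/mL. Incubated 48 h at 30 °C, dark. % inhibition = 100 − (OD405 test − sterility control)/(OD405 growth control − sterility control), with growth and sterility control wells. Triplicate.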
# Candida albicans [6] = assay: Growth inhibition of Candida albicans ATCC 10231 at 125 ug/ml incubated for 48 hrs under dark condition by broth microdilution method relative to control; format: functional; settings: ATCC 10231, 48 h, read-out: GI; procedure, shortened: as §3
# Candida albicans [7] = assay: Growth inhibition of Candida albicans ATCC 10231 at 62.5 ug/ml incubated for 48 hrs under dark condition by broth microdilution method relative to control; format: functional; settings: ATCC 10231, 48 h, read-out: GI; procedure, shortened: as §3
# Candida albicans [8] = assay: Growth inhibition of Candida albicans ATCC 10231 at 31.25 ug/ml incubated for 48 hrs under dark condition by broth microdilution method relative to control; format: functional; settings: ATCC 10231, 48 h, read-out: GI; procedure, shortened: as §3
# Candida albicans [9] = assay: Growth inhibition of Candida albicans ATCC 10231 at 15.62 ug/ml incubated for 48 hrs under dark condition by broth microdilution method relative to control; format: functional; settings: ATCC 10231, 48 h, read-out: GI; procedure, shortened: as §3
# Candida albicans [10] = assay: Growth inhibition of Candida albicans ATCC 10231 at 7.8 ug/ml incubated for 48 hrs under dark condition by broth microdilution method relative to control; format: functional; settings: ATCC 10231, 48 h, read-out: GI; procedure, shortened: as §3
# Candida albicans [11] = assay: Growth inhibition of Candida albicans ATCC 10231 at 3.4 ug/ml incubated for 48 hrs under dark condition by broth microdilution method relative to control; format: functional; settings: ATCC 10231, 48 h, read-out: GI
# Cryptococcus neoformans [12] = assay: Growth inhibition of Cryptococcus neoformans ATCC 32264 at 250 ug/ml incubated for 48 hrs under dark condition by broth microdilution method relative to control; format: functional; settings: ATCC 32264, 48 h, read-out: GI; procedure, shortened: as §3
# Cryptococcus neoformans [13] = assay: Growth inhibition of Cryptococcus neoformans ATCC 32264 at 125 ug/ml incubated for 48 hrs under dark condition by broth microdilution method relative to control; format: functional; settings: ATCC 32264, 48 h, read-out: GI; procedure, shortened: as §3
# Cryptococcus neoformans [14] = assay: Growth inhibition of Cryptococcus neoformans ATCC 32264 at 62.5 ug/ml incubated for 48 hrs under dark condition by broth microdilution method relative to control; format: functional; settings: ATCC 32264, 48 h, read-out: GI; procedure, shortened: as §3
# Cryptococcus neoformans [15] = assay: Growth inhibition of Cryptococcus neoformans ATCC 32264 at 31.25 ug/ml incubated for 48 hrs under dark condition by broth microdilution method relative to control; format: functional; settings: ATCC 32264, 48 h, read-out: GI; procedure, shortened: as §3
# Cryptococcus neoformans [16] = assay: Growth inhibition of Cryptococcus neoformans ATCC 32264 at 15.62 ug/ml incubated for 48 hrs under dark condition by broth microdilution method relative to control; format: functional; settings: ATCC 32264, 48 h, read-out: GI; procedure, shortened: as §3
# Cryptococcus neoformans [17] = assay: Growth inhibition of Cryptococcus neoformans ATCC 32264 at 7.8 ug/ml incubated for 48 hrs under dark condition by broth microdilution method relative to control; format: functional; settings: ATCC 32264, 48 h, read-out: GI; procedure, shortened: as §3
# Cryptococcus neoformans [18] = assay: Growth inhibition of Cryptococcus neoformans ATCC 32264 at 3.4 ug/ml incubated for 48 hrs under dark condition by broth microdilution method relative to control; format: functional; settings: ATCC 32264, 48 h, read-out: GI
# Staphylococcus aureus [19] = assay: Antibacterial activity against methicillin-sensitive Staphylococcus aureus ATCC 25923 after 24 hrs by resazurin dye based microdilution assay; format: functional; settings: ATCC 25923, 24 h; procedure, shortened: as §1
# Staphylococcus aureus [20] = assay: Antibacterial activity against methicillin-resistant Staphylococcus aureus ATCC 43300 after 24 hrs by resazurin dye based microdilution assay; format: functional; settings: ATCC 43300, 24 h
# Procedure, shortened: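 Broth microdilution in Mueller Hinton broth, inoculum 5 × 10^5 – 8 × 10^5. Compound stocks diluted in MHB with 5% DMSO and 0.1% Tween 80. Incubation 24 h at 35-37 °C. MIC is the lowest concentration with visible growth inhibition and/or by resazurin (1 mg/mL) read-out. Gentamicin as control. Run in duplicate, replicated at least three times.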
# Staphylococcus aureus [21] = assay: Antibacterial activity against vancomycin-intermediate Staphylococcus aureus after 24 hrs by resazurin dye based microdilution assay; format: functional; procedure, shortened: as §1
# Escherichia coli = assay: Antibacterial activity against Escherichia coli ATCC 25922 after 24 hrs by resazurin dye based microdilution assay; format: functional; settings: ATCC 25922, 24 h; procedure, shortened: as §1
# Pseudomonas aeruginosa = assay: Antibacterial activity against Pseudomonas aeruginosa ATCC 27853 after 24 hrs by resazurin dye based microdilution assay; format: functional; settings: ATCC 27853, 24 h; procedure, shortened: as §1
# Neisseria gonorrhoeae = assay: Antibacterial activity against beta lactamase positive Neisseria gonorrhoeae ATCC 31426 by oxidase test; format: functional
# Procedure, shortened: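 Agar dilution MIC on GC agar with 1% isovitalex containing increasing compound concentrations. Plates inoculated with about 1×10^4 CFU (5 µL). MIC is the lowest concentration that inhibited growth, with growth confirmed by oxidase test. Run in duplicate, repeated at least three times.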
# Plasmodium falciparum = assay: Antiplasmodial activity against chloroquine-sensitive Plasmodium falciparum 3D7 assessed as reduction in parasitic LDH activity after 48 hrs by Malstat reagent based […] method; format: functional; settings: 3D7, 48 h
# Procedure, shortened: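 Unsynchronized P. falciparum 3D7 at 0.5% parasitemia and 1% hematocrit in RPMI with 3% Albumax II. Exposed to 100, 25, 6.25 and 1.56 µg/mL for 48 h at 37 °C under 90% N2/5% CO2/5% O2. After three freeze-thaw cycles, LDH measured with Malstat and NBT/PES, 1 h in the dark, read at 650 nm. IC50 by Probit; triplicate, ≥2 experiments.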
# U-937 = assay: Cytotoxicity against human U937 cells after 72 hrs by MTT assay; format: cell-based; settings: u-937, 72 h
# Procedure, shortened: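 Exponentially growing U-937 at 1 × 10^5 cells/mL in RPMI-1640 with 10% FBS were exposed to 200, 50, 12.5 and 3.125 µg/mL for 72 h at 37 °C, 5% CO2. MTT for 3 h, stopped with isopropanol/SDS, formazan read at 570 nm, blank-corrected. LC50 by Probit from % viability against untreated cells. Triplicate, at least two independent experiments.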
# Trypanosoma cruzi = assay: Antitrypanosomal activity against Trypanosoma cruzi Tulahuen intracellular amastigote harboring LacZ infected in human U937 cells after 72 hrs by CPRG/Nonidet reagent based spectrophotometric method; format: functional, cell-based; settings: U-937, 72 h
# Procedure, shortened: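 U-937 cells at 2.5 × 10^5 cells/mL in RPMI-1640 with 10% serum and 0.1 µg/mL PMA were infected with β-galactosidase-transfected Tulahuen epimastigotes at 5 parasites per cell. Infected cells were exposed to 50, 12.5, 3.125 and 0.78 µg/mL for 72 h. CPRG (100 uM) and 0.1% Nonidet P-40 were added for 3 h, read at 570 nm. EC50 by Probit. Triplicate, at least two experiments; benznidazole as reference.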
structure (smiles),measurement,setting,value
Cc1ccc(C2=NN(c3ccccc3)C(c3cccc(Nc4ccnc5cc(Cl)ccc45)c3)C2)cc1 (stereo not given),MIC,Klebsiella pneumoniae [1],> 1000 µg/mL
same,MIC,Klebsiella pneumoniae [2],> 1000 µg/mL
same,EC50,Leishmania panamensis,1.83 µg/mL
same,MIC50,Candida albicans [3],≥ 250 µg/mL
same,MIC80,Candida albicans [3],≥ 250 µg/mL
same,MIC50,Cryptococcus neoformans [4],≥ 250 µg/mL
same,MIC80,Cryptococcus neoformans [4],≥ 250 µg/mL
same,inhibition of growth at 250 µg/mL,Candida albicans [5],28.3%
same,inhibition of growth at 125 µg/mL,Candida albicans [6],22.9%
same,inhibition of growth at 62.5 µg/mL,Candida albicans [7],13.1%
same,inhibition of growth at 31.25 µg/mL,Candida albicans [8],12%
same,inhibition of growth at 15.62 µg/mL,Candida albicans [9],7.89%
same,inhibition of growth at 7.8 µg/mL,Candida albicans [10],2.53%
same,inhibition of growth at 3.4 µg/mL,Candida albicans [11],2.29%
same,inhibition of growth at 250 µg/mL,Cryptococcus neoformans [12],31.5%
same,inhibition of growth at 125 µg/mL,Cryptococcus neoformans [13],7.45%
same,inhibition of growth at 62.5 µg/mL,Cryptococcus neoformans [14],4.01%
same,inhibition of growth at 31.25 µg/mL,Cryptococcus neoformans [15],1.72%
same,inhibition of growth at 15.62 µg/mL,Cryptococcus neoformans [16],0.86%
same,inhibition of growth at 7.8 µg/mL,Cryptococcus neoformans [17],0%
same,inhibition of growth at 3.4 µg/mL,Cryptococcus neoformans [18],0%
same,MIC,Staphylococcus aureus [19],> 1000 µg/mL
same,MIC,Staphylococcus aureus [20],> 1000 µg/mL
same,MIC,Staphylococcus aureus [21],> 1000 µg/mL
same,MIC,Escherichia coli,> 1000 µg/mL
same,MIC,Pseudomonas aeruginosa,> 1000 µg/mL
same,MIC,Neisseria gonorrhoeae,> 1000 µg/mL
same,EC50,Plasmodium falciparum,13.5 µg/mL
same,LC50,U-937,1.4 µg/mL
same,EC50,Trypanosoma cruzi,1.09 µg/mL
